# From ChEMBL document CHEMBL3272319, “Alkyl streptozotocin analogues with improved biological activities” (J Med Chem, 1976)
# Legend:
# [1] = Antitumor activity against mouse S180A allografted in ICR mouse assessed as tumor growth at 50 mg/kg, ip qd for 5 days measured on day 7 relative to control; type: functional; conditions: route intraperitoneal
# Outline: (§1)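 Ascites Sarcoma 180 (1 × 10^7 cells) implanted into ICR mice, six animals per group. Five daily ip injections in saline (days 1–5). Sacrificed day 7. T/C % computed from total packed cell volume (ascites volume × PCV) vs controls. Grades: 100-66 = -, 65-41 = +, 40-11 = ++, 10-0 = +++.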
# [2] = test system: Mus musculus; experiment: Toxicity in ICR mouse allografted with mouse S180A assessed as mortality at 50 mg/kg, ip qd for 5 days; type: organism-based; set-up: dose 50 mg/kg, route intraperitoneal; conditions: in vivo, 120 h
# Outline: (§2)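 Ascites Sarcoma 180 (1 × 10^7 cells) implanted into ICR mice, six per group; compound in saline ip once daily days 1-5; sacrifice on day 7; total packed cell volume (ascites volume × PCV) compared with controls as T/C %; mortality recorded.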
# [3] = test system: Ehrlich; experiment: Antitumor activity against mouse EAC allografted in ICR mouse assessed as tumor growth at 125 mg/kg, ip qd for 5 days measured on day 7 relative to control; type: functional; conditions: route intraperitoneal
# Outline: (§3)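 Ehrlich ascites carcinoma (1 × 10^7 cells) implanted into ICR mice, six per group. Drug in saline ip, qd days 1–5. Mice killed day 7. Total packed cell volume = ascites volume × % packed cell volume; T/C % = TPCV treated/control × 100. Activity graded from T/C.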
# [4] = test system: Mus musculus; experiment: Toxicity in ICR mouse allografted with mouse EAC assessed as mortality at 125 mg/kg, ip qd for 5 days; type: organism-based; set-up: dose 125 mg/kg, route intraperitoneal; conditions: in vivo, 120 h
# Outline: (§4)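 Ehrlich ascites carcinoma (1 × 10^7 cells) implanted into ICR mice, six per group; compound ip daily for 5 days; mice sacrificed day 7; tumour burden as total packed cell volume (ascites volume × PCV), T/C % vs controls; mortality recorded.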
# [5] = (§5) Acute toxicity in ip dosed JCL-ICR mouse assessed as animal death; type: organism-based; conditions: JCL-ICR, in vivo
# Outline: (§6)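 Groups of ten female JCL-ICR mice given single ip dose in physiological saline; deaths followed over 7 days; LD50 (and LD10) derived by Litchfield–Wilcoxon method.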
# [6] = test system: Mus musculus; experiment: as §5; type: organism-based; conditions: in vivo; outline: as §6
# [7] = test system: Mus musculus; experiment: Ratio of compound LD10 to streptozotocin LD10 for JCL-ICR mouse; type: ADME, organism-based; conditions: in vivo
# [8] = Ratio of compound LD50 to streptozotocin LD50 for JCL-ICR mouse; type: ADME, organism-based; conditions: in vivo
# [9] = test system: Rattus norvegicus; experiment: Diabetogenic activity in iv dosed Wistar rat assessed as increase in blood sugar level administered as single dose by glucose oxidase method; type: ADME, organism-based; conditions: in vivo
# Outline: (§7)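 Male Wistar rats, about 200 g, five per group, fasted 16 h. Single iv dose into the femoral vein in physiological saline, equimolar across compounds. Caudal-vein blood sampled at set times over 24 h. Sugar measured by glucose oxidase.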
# [10] = test system: L1210; experiment: Antitumor activity against mouse L1210 cells allografted in BDF1 mouse assessed as increase in host lifespan at 100 mg/kg, ip qd for 5 days relative to control; type: functional; conditions: 120 h, route intraperitoneal
# Outline: (§8)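 L1210 (1 × 10^5 cells) implanted into BDF1 mice, six per group; compound in saline ip once daily days 1-5; effect read as % increase in life span, ILS = [(treated life span/control life span) − 1] × 100.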
# [11] = test system: Mus musculus; experiment: Toxicity in BDF1 mouse allografted with mouse L1210 cells assessed as mortality at 100 mg/kg, ip qd for 5 days; type: organism-based; set-up: dose 100 mg/kg, route intraperitoneal; conditions: in vivo, 120 h; outline: as §8
# [12] = Antitumor activity against mouse S180A allografted in ICR mouse assessed as tumor growth at 25 mg/kg, ip qd for 5 days measured on day 7 relative to control; type: functional; conditions: route intraperitoneal; outline: as §1
# [13] = test system: Mus musculus; experiment: Toxicity in ICR mouse allografted with mouse S180A assessed as mortality at 25 mg/kg, ip qd for 5 days; type: organism-based; set-up: dose 25 mg/kg, route intraperitoneal; conditions: in vivo, 120 h; outline: as §2
# [14] = test system: Ehrlich; experiment: Antitumor activity against mouse EAC allografted in ICR mouse assessed as tumor growth at 150 mg/kg, ip qd for 5 days measured on day 7 relative to control; type: functional; conditions: route intraperitoneal; outline: as §3
# [15] = test system: Mus musculus; experiment: Toxicity in ICR mouse allografted with mouse EAC assessed as mortality at 150 mg/kg, ip qd for 5 days; type: organism-based; set-up: dose 150 mg/kg, route intraperitoneal; conditions: in vivo, 120 h; outline: as §4
# [16] = test system: L1210; experiment: Antitumor activity against mouse L1210 cells allografted in BDF1 mouse assessed as increase in host lifespan at 50 mg/kg, ip qd for 5 days relative to control; type: functional; conditions: 120 h, route intraperitoneal; outline: as §8
# [17] = test system: Mus musculus; experiment: Toxicity in BDF1 mouse allografted with mouse L1210 cells assessed as mortality at 50 mg/kg, ip qd for 5 days; type: organism-based; set-up: dose 50 mg/kg, route intraperitoneal; conditions: in vivo, 120 h; outline: as §8
# [18] = test system: Rattus norvegicus; experiment: Diabetogenic activity in Wistar rat assessed as increase in blood sugar level at 68 mg/kg, iv administered as single dose by glucose oxidase method; type: ADME, organism-based; set-up: dose 68 mg/kg, route intravenous; conditions: in vivo; outline: as §7
# [19] = test system: Bacillus subtilis; experiment: Antibacterial activity against Bacillus subtilis ATCC 6633 assessed as growth inhibition after 18 hrs by broth dilution method; type: functional; conditions: ATCC 6633, 18 h
# Outline: (§9)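 Twofold serial dilutions in heart infusion broth. Inoculum was a 24-h heart infusion broth culture diluted 100-fold in physiological saline. Tubes incubated 30 °C for 18 h; the table footnote gives 32 °C for 24 h. MIC in µg/ml is the lowest level giving complete growth inhibition.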
# [20] = test system: Escherichia coli; experiment: Antibacterial activity against Escherichia coli NIHJ JC-2 assessed as growth inhibition after 18 hrs by broth dilution method; type: functional; conditions: NIHJ JC-2, 18 h; outline: as §9
# [21] = test system: Klebsiella pneumoniae; experiment: Antibacterial activity against Klebsiella pneumoniae ATCC 10031 assessed as growth inhibition after 18 hrs by broth dilution method; type: functional; conditions: ATCC 10031, 18 h; outline: as §9
# [22] = test system: Proteus vulgaris; experiment: Antibacterial activity against Proteus vulgaris AHU 1469 assessed as growth inhibition after 18 hrs by broth dilution method; type: functional; conditions: AHU 1469, 18 h; outline: as §9
# [23] = test system: Pseudomonas fluorescens; experiment: Antibacterial activity against Pseudomonas fluorescens NIHJ B-254 assessed as growth inhibition after 18 hrs by broth dilution method; type: functional; conditions: NIHJ B-254, 18 h; outline: as §9
# [24] = test system: Salmonella typhi; experiment: Antibacterial activity against Salmonella typhi IFM 3020 assessed as growth inhibition after 18 hrs by broth dilution method; type: functional, Salmonella enterica subsp. enterica serovar Typhi; conditions: Salmonella enterica, IFM 3020, 18 h
# Outline: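 Twofold serial dilutions in heart infusion broth; inoculum from 24 h heart infusion broth culture diluted 100-fold in physiological saline; tubes incubated 30 °C for 18 h; MIC (µg/ml) = lowest level giving complete growth inhibition.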
# [25] = test system: Micrococcus luteus; experiment: Antibacterial activity against Sarcina lutea ATCC 9341 assessed as growth inhibition after 18 hrs by broth dilution method; type: functional; conditions: ATCC 9341, 18 h; outline: as §9
# [26] = test system: Shigella sonnei; experiment: Antibacterial activity against Shigella sonnei assessed as growth inhibition after 18 hrs by broth dilution method; type: functional; outline: as §9
# [27] = test system: Staphylococcus aureus; experiment: Antibacterial activity against Staphylococcus aureus FDA 209P JC-1 assessed as growth inhibition after 18 hrs by broth dilution method; type: functional; conditions: FDA 209P JC-1, 18 h; outline: as §9
# [28] = test system: Enterococcus faecalis; experiment: Antibacterial activity against Streptococcus faecalis ATCC 10541 assessed as growth inhibition after 18 hrs by broth dilution method; type: functional; conditions: ATCC 10541, 18 h; outline: as §9
# [29] = test system: Rattus norvegicus; experiment: Diabetogenic activity in Wistar rat assessed as increase in blood sugar level at 71.4 mg/kg, iv administered as single dose by glucose oxidase method; type: ADME, organism-based; set-up: dose 71.4 mg/kg, route intravenous; conditions: in vivo; outline: as §7
SMILES,T/C [1] [%],Activity [2],T/C [3] [%],Activity [4],LD50 [5] [mg/kg],LD10 [6] [mg/kg],Ratio [7],selectivity ratio [8],Activity [9],T/C [12] [%],Activity [13],ILS at 50 mg/kg [16] [%],Activity [17],further results
CCCCO[C@H]1O[C@H](CO)[C@@H](O)[C@H](O)[C@H]1NC(=O)N(CCCC)N=O,80,Non-toxic,53,Non-toxic,660,410,2,2,Non-toxic,–,–,–,–,–
CCO[C@@H]1O[C@H](CO)[C@@H](O)[C@H](O)[C@H]1NC(=O)N(CC)N=O,59,Non-toxic,–,–,–,–,–,–,Non-toxic,–,–,–,–,ILS at 100 mg/kg [10]: 10%; Activity [11]: Non-toxic
CCCN(N=O)C(=O)N[C@H]1[C@@H](OC)O[C@H](CO)[C@@H](O)[C@@H]1O,55,Non-toxic,61,Non-toxic,–,–,–,–,Non-toxic,–,–,–,–,–
CO[C@H]1O[C@H](CO)[C@@H](O)[C@H](O)[C@H]1NC(=O)N(C)N=O,–,–,–,–,1930,1380,2,2,–,37,Non-toxic,35,Non-toxic,T/C [14]: 16%; Activity [15]: Non-toxic; Activity [18]: Non-toxic; MIC [19]: > 1000 µg/mL; MIC [20]: > 1000 µg/mL; MIC [21]: > 1000 µg/mL; MIC [22]: > 1000 µg/mL; MIC [23]: > 1000 µg/mL; MIC [24]: > 1000 µg/mL; MIC [25]: > 1000 µg/mL; MIC [26]: > 1000 µg/mL; MIC [27]: > 1000 µg/mL; MIC [28]: > 1000 µg/mL
CCCCO[C@@H]1O[C@H](CO)[C@@H](O)[C@H](O)[C@H]1NC(=O)N(C)N=O,–,–,–,–,1580,1100,2,2,Non-toxic,40,Non-toxic,33,Non-toxic,T/C [14]: 4%; Activity [15]: Non-toxic
CCCN(N=O)C(=O)N[C@H]1[C@H](OC)O[C@H](CO)[C@@H](O)[C@@H]1O,69,Non-toxic,72,Non-toxic,–,–,–,–,Non-toxic,–,–,–,–,ILS at 100 mg/kg [10]: 7%; Activity [11]: Non-toxic
CCCO[C@H]1O[C@H](CO)[C@@H](O)[C@H](O)[C@H]1NC(=O)N(C)N=O,–,–,37,Non-toxic,1470,1020,2,2,Non-toxic,32,Non-toxic,29,Non-toxic,–
CCCCO[C@H]1O[C@H](CO)[C@@H](O)[C@H](O)[C@H]1NC(=O)N(C)N=O,20,Non-toxic,–,–,2000,1200,2,2,Non-toxic,–,–,30,Non-toxic,T/C [14]: 16%; Activity [15]: Non-toxic
CCCCN(N=O)C(=O)N[C@H]1[C@H](OC)O[C@H](CO)[C@@H](O)[C@@H]1O,54,Non-toxic,52,Non-toxic,–,–,–,–,Non-toxic,–,–,12,Non-toxic,–
CCO[C@@H]1O[C@H](CO)[C@@H](O)[C@H](O)[C@H]1NC(=O)N(C)N=O,–,–,–,–,2050,1550,2,2,–,37,Non-toxic,–,–,Activity [29]: Non-toxic; MIC [19]: > 1000 µg/mL; MIC [20]: > 1000 µg/mL; MIC [21]: > 1000 µg/mL; MIC [22]: > 1000 µg/mL; MIC [23]: > 1000 µg/mL; MIC [24]: > 1000 µg/mL; MIC [25]: > 1000 µg/mL; MIC [26]: > 1000 µg/mL; MIC [27]: > 1000 µg/mL; MIC [28]: > 1000 µg/mL
CCO[C@H]1O[C@H](CO)[C@@H](O)[C@H](O)[C@H]1NC(=O)N(CC)N=O,63,Non-toxic,60,Non-toxic,–,–,–,–,Non-toxic,–,–,–,–,ILS at 100 mg/kg [10]: 14%; Activity [11]: Non-toxic
